In ChEMBL document CHEMBL2029242 (J Med Chem, 2012):

Experiments:
[1] = molecular target: T1, Serine/threonine-protein kinase B-raf (Homo sapiens, UniProt P15056, V600E)
[2] = test system: A-375; experiment: Cytotoxicity against human A375 cells expressing BRAF V600E mutant after 72 hrs by cell titer blue assay; format: functional, cell-based; details: A-375, 72 h
In short: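 Cells were grown in ATCC-recommended media and kept overnight in 0.5% serum. They were then exposed to compound for 72 h, and Cell Titer Blue was added for 3 h. EC50 came from fluorometric concentration−response curves, run in duplicate and repeated at least once.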

[3] = molecular target: T1, Serine/threonine-protein kinase B-raf; remark: listed apart in the source
[4] = Clearance in Sprague-Dawley rat at 1 mg/kg, iv and 10 mg/kg, po; format: ADME, organism-based; details: in vivo
In short: (§1)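 Single-dose PK. Rats: male Sprague−Dawley, jugular-catheterized, 1 mg/kg iv in 3:1 PEG400/water (n = 2) and 10 mg/kg po in Pharmatek #6 (n = 3). Female athymic nude mice: 100 mg/kg po in Pharmatek #6 (n = 3). Beagle dogs and male cynomolgus monkeys (n = 3): crossover, 1 mg/kg iv and 10 mg/kg po in 22% HPβCD, overnight fast. Plasma LC-MS/MS to 24 h; noncompartmental parameters, mean ± SD.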

[5] = Stability in rat liver microsomes assessed as compound remaining at 1 uM after 60 mins; format: ADME, Microsome; details: read-out: Stability
In short: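 Pooled liver microsomes (0.5 mg/mL) were premixed with 0.1 M phosphate buffer pH 7.4, 6.5 mM MgCl2 and test compound (1 μM final, 0.2% DMSO). NADPH (1 mM) started the reaction at 37 °C, in duplicate. Minus-NADPH and testosterone controls were included. Aliquots were taken at 0, 5, 15, 30 and 60 min and quenched in acetonitrile containing internal standard.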

[6] = Tmax in Sprague-Dawley rat at 10 mg/kg, po; format: ADME, organism-based; parameters: dose 10 mg/kg, route oral; details: in vivo
In short: (§2)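 Male Sprague-Dawley rats (250–350 g, jugular-catheterized) received a single dose either iv at 1 mg/kg in 3:1 PEG400/water (n = 2) or po at 10 mg/kg in Pharmatek #6 (n = 3). Plasma was sampled at 5 min (iv only), 15 and 30 min, and 1, 2, 4, 6 and 24 h. Samples were analyzed by LC-MS/MS after acetonitrile precipitation. Parameters came from noncompartmental linear-trapezoidal analysis of individual animals.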

[7] = Terminal half life in Sprague-Dawley rat at 1 mg/kg, iv and 10 mg/kg, po; format: ADME, organism-based; details: in vivo, read-out: beta t1/2 (converted)
In short: as §2

[8] = AUC (infinity) in Sprague-Dawley rat at 10 mg/kg, po; format: ADME, organism-based; parameters: time infinity, dose 10 mg/kg, route oral; details: plasma
In short: as §1

[9] = Cmax in Sprague-Dawley rat at 10 mg/kg, po; format: ADME, organism-based; parameters: dose 10 mg/kg, route oral; details: in vivo
In short: as §1

[10] = Oral bioavailability in Sprague-Dawley rat at 10 mg/kg; format: ADME, organism-based; details: in vivo
In short: as §2

[11] = Volume of distribution in Sprague-Dawley rat at 1 mg/kg, iv and 10 mg/kg, po; format: ADME, organism-based; details: in vivo
In short: as §2

T1 sequence (P15056 2-766 V600E limits assumed): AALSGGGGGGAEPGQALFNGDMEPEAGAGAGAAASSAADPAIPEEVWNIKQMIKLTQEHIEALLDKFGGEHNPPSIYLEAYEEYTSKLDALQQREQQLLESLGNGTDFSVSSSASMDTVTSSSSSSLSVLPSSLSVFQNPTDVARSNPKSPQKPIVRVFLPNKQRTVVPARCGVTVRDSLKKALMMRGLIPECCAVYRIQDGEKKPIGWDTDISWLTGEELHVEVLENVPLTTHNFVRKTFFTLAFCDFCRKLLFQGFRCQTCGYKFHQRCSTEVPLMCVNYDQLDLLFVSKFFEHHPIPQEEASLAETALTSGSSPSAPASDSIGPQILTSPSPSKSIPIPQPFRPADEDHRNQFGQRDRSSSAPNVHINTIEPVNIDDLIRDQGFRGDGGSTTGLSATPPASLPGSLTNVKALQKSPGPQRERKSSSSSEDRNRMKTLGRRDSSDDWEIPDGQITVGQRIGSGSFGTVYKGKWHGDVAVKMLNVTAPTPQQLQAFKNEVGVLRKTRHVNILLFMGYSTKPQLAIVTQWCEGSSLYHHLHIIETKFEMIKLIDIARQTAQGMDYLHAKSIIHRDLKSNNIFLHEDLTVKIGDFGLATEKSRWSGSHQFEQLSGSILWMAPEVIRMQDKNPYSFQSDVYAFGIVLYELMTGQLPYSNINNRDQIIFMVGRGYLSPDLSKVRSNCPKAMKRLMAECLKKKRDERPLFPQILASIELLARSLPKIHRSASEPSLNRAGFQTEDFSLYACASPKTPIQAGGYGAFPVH

SMILES	Kd [1]	IC50 [2]	IC50 [3]	clearance [4]	remaining at 1 h, 1 µM [5]	Tmax [6]	half-life [7]	AUC(0-inf) [8]	Cmax [9]	bioavailability [10]	Vd [11]
COc1cc2ncnc(Sc3cccc(NC(=O)Nc4cc(C(C)(C)F)no4)c3)c2cc1OC	39 nM	1470 nM	84 nM	–	–	–	–	–	–	–	–
COc1cc2ncnc(Oc3cccc(NC(=O)Nc4cc(C(C)(C)F)on4)c3)c2cc1OC	29 nM	493 nM	276 nM	2.9 mL/min/kg	92%	2 h	3.5 h	127 µM·h	21.1 µM	100%	0.5 L/kg
COc1cc2ncnc(Oc3cccc(NC(=O)Nc4cc(C(C)(C)C)nn4-c4ccccc4)c3)c2cc1OC	295 nM	–	21 nM	3.1 mL/min/kg	–	1.3 h	4.2 h	25.9 µM·h	6.7 µM	33%	0.3 L/kg
COc1cc2ncnc(Oc3cccc(NC(=O)Nc4cc(C5(C(F)(F)F)CC5)on4)c3)c2cc1OC	27 nM	117 nM	183 nM	–	–	–	–	–	–	–	–
COc1cc2ncnc(Oc3cccc(NC(=O)Nc4cc(C(C)(C)F)no4)c3)c2cc1OC	44 nM	125 nM	155 nM	4 mL/min/kg	82%	2 h	4.7 h	42 µM·h	7.9 µM	48%	0.6 L/kg
COc1cc2ncnc(Oc3cccc(NC(=O)Nc4cnn(C(C)(C)C)c4)c3)c2cc1OC	75 nM	> 15000 nM	1130 nM	–	–	–	–	–	–	–	–
COc1cc2ncnc(Oc3cccc(NC(=O)Nc4cc(C(C)(C)C#N)no4)c3)c2cc1OC	48 nM	6160 nM	332 nM	–	–	–	–	–	–	–	–
COc1cc2ncnc(Oc3cccc(NC(=O)Nc4cc(C(C)(CF)CF)on4)c3)c2cc1OC	45 nM	145 nM	109 nM	–	–	–	–	–	–	–	–
COc1cc2ncnc(Oc3cccc(NC(=O)Nc4cc(C(C)(C)C(F)(F)F)nn4-c4ccccc4)c3)c2cc1OC	271 nM	–	62 nM	–	–	–	–	–	–	–	–
COc1cc2ncnc(Oc3cccc(NC(=O)Nc4ccc(C(C)(C)C)cc4)c3)c2cc1OC	–	3490 nM	–	–	–	–	–	–	–	–	–
COc1cc2ncnc(Oc3cccc(NC(=O)Nc4cc(C(C)(C)C)nn4C(C)C)c3)c2cc1OC	85 nM	543 nM	505 nM	–	–	–	–	–	–	–	–
COc1cc2ncnc(Oc3cccc(NC(=O)Nc4cc(C(F)(F)F)no4)c3)c2cc1OC	78 nM	5150 nM	2230 nM	–	–	–	–	–	–	–	–
COc1cc2ncnc(Oc3cccc(NC(=O)Nc4cc(C(C)(C)C)no4)c3)c2cc1OC	–	–	–	9.8 mL/min/kg	51%	0.8 h	8.2 h	1.9 µM·h	0.7 µM	6%	1 L/kg
COc1cc2ncnc(Oc3cccc(NC(=O)Nc4cc(-c5ccccc5)no4)c3)c2cc1OC	1450 nM	7070 nM	> 15000 nM	–	–	–	–	–	–	–	–
COc1cc2ncnc(Oc3cccc(NC(=O)Nc4cc(C(C)C)on4)c3)c2cc1OC	19 nM	527 nM	355 nM	–	–	–	–	–	–	–	–
COc1cc2ncnc(Oc3cccc(NC(=O)Nc4cc(C(C)(C)CO)on4)c3)c2cc1OC	49 nM	> 15000 nM	649 nM	–	–	–	–	–	–	–	–
COc1cc2ncnc(Oc3cccc(NC(=O)Nc4cc(C(C)(F)F)no4)c3)c2cc1OC	76 nM	694 nM	645 nM	–	–	–	–	–	–	–	–
COc1cc2ncnc(Sc3cccc(NC(=O)Nc4cc(C(C)(CF)CF)on4)c3)c2cc1OC	50 nM	223 nM	93 nM	–	–	–	–	–	–	–	–

SMILES	Kd [1]	IC50 [2]	IC50 [3]	clearance [4]	remaining at 1 h, 1 µM [5]	Tmax [6]	half-life [7]	AUC(0-inf) [8]	Cmax [9]	bioavailability [10]	Vd [11]
COc1cc2ncnc(Oc3cccc(NC(=O)Nc4cc(-c5ccccc5)on4)c3)c2cc1OC	136 nM	> 15000 nM	956 nM	–	–	–	–	–	–	–	–
COc1cc2ncnc(Oc3cccc(NC(=O)Nc4cc(C(C)(C)C(F)(F)F)no4)c3)c2cc1OC	66 nM	549 nM	174 nM	–	–	1.7 h	–	40.7 µM·h	4.7 µM	–	–
COc1cc2ncnc(Oc3cccc(NC(=O)Nc4cc(C)on4)c3)c2cc1OC	678 nM	> 15000 nM	> 15000 nM	–	–	–	–	–	–	–	–
COCC(C)(C)c1cc(NC(=O)Nc2cccc(Oc3ncnc4cc(OC)c(OC)cc34)c2)no1	151 nM	1550 nM	324 nM	–	–	–	–	–	–	–	–
COc1cc2ncnc(Sc3cccc(NC(=O)Nc4cc(C5(C(F)(F)F)CC5)on4)c3)c2cc1OC	31 nM	222 nM	469 nM	–	–	–	–	–	–	–	–
COc1cc2ncnc(Oc3cccc(NC(=O)Nc4cc(C(C)(C)C)nn4C)c3)c2cc1OC	87 nM	4270 nM	336 nM	–	–	–	–	–	–	–	–
COc1cc2ncnc(Oc3cccc(NC(=O)Nc4cc(C(C)C)no4)c3)c2cc1OC	31 nM	2960 nM	340 nM	–	–	–	–	–	–	–	–
COc1cc2ncnc(Oc3cccc(NC(=O)Nc4cc(C(C)(C)C)nn4C4CCCCC4)c3)c2cc1OC	174 nM	> 15000 nM	> 1670 nM	–	–	–	–	–	–	–	–
COc1cc2ncnc(Oc3cccc(NC(=O)Nc4cc(C(C)(CF)CF)no4)c3)c2cc1OC	132 nM	1980 nM	339 nM	–	–	–	–	–	–	–	–
COc1cc2ncnc(Oc3cccc(NC(=O)Nc4cc(C5CCCC5)no4)c3)c2cc1OC	122 nM	4380 nM	1130 nM	–	–	–	–	–	–	–	–
COc1cc2ncnc(Oc3cccc(NC(=O)Nc4cc(C(C)(C)C)nn4CC(C)C)c3)c2cc1OC	101 nM	1160 nM	681 nM	–	–	–	–	–	–	–	–
COc1cc2ncnc(Oc3cccc(NC(=O)Nc4cc(C(C)(C)C)nn4Cc4ccccc4)c3)c2cc1OC	175 nM	1870 nM	480 nM	–	–	–	–	–	–	–	–
COc1cc2ncnc(Oc3cccc(NC(=O)Nc4cc(C(C)(C)C)on4)c3)c2cc1OC	–	328 nM	–	7.3 mL/min/kg	46%	0.8 h	19.2 h	17 µM·h	11 µM	49%	0.5 L/kg
COc1cc2ncnc(Oc3cccc(NC(=O)Nc4cccc(C(C)(C)C)c4)c3)c2cc1OC	–	1770 nM	–	–	–	–	–	–	–	–	–
COc1cc2ncnc(Oc3cccc(NC(=O)Nc4cc(C5(C(F)(F)F)CCC5)no4)c3)c2cc1OC	129 nM	2240 nM	308 nM	–	–	–	–	–	–	–	–
COc1cc2ncnc(Sc3cccc(NC(=O)Nc4cc(C(C)(C)C(F)(F)F)on4)c3)c2cc1OC	74 nM	> 15000 nM	142 nM	–	–	–	–	–	–	–	–
COc1cc2ncnc(Oc3cccc(NC(=O)Nc4cc(C5CCCC5)on4)c3)c2cc1OC	37 nM	488 nM	134 nM	–	–	–	–	–	–	–	–
